Rows were chosen to be rich in hits. Some 2% of all compounds tested hit in one or more screens of this group.
ATG4B inh: inhibitors of human ATG4B cysteine protease | Q9Y4P1 | inhibition, % at 8.33 µM | ATG4B cleavage of LC3-PLA2, NBD-HPC fluorescence, 1 h | 340,000 tested, 0.51% active; in the data active = inhibition above about 40%
IMP-1 inh: blocks Pseudomonas aeruginosa IMP-1 metallo-beta-lactamase. 290,000 tested, 0.45% active. purified IMP-1, nitrocefin hydrolysis, epi-absorbance fluorescence. inhibition, % at 5.6 µM;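 active = inhibition above the mean plus 3 SD of all compounds in the same screening run, cut at about 4.5% in these data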
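System: Purified recombinant IMP-1 metallo-beta-lactamase enzyme | Measured by: Fluorescence quenching readout, ex 480/em 530 nm | Replication: Singlicate | Incubation: 15 min preincubation plus 25 min reaction at 25 °C | Evaluation: Percent inhibition from optical density relative to buffer-blank wells | Benchmarks: DMSO with and without IMP-1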
VIM-2 inhibitor: inhibitors of Pseudomonas aeruginosa VIM-2 metallo-beta-lactamase; purified VIM-2, nitrocefin hydrolysis, epi-absorbance fluorescence; inhibition, % at 5.6 µM; 290,000 tested, 0.89% active;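 active = inhibition above the mean of all tested compounds plus 3 SD, cutoff set per screening run, cut at about 7.5% in these data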;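 also: red hydrolysis product quenches plate fluorescence so inhibitors raise well fluorescence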
PvdQ inh: P. aeruginosa PvdQ acylase inhibition; purified PvdQ acylase, fluorescence plate reader; inhibition, % at 10 µM; 340,000 tested, 0.063% active; in the data active = inhibition above about 30%, passing the limit was not always enough
MIN6 prolif: induces beta-cell replication in MIN6 cells. MIN6 cells proliferation, ATPlite luminescence, 48 h; cells starved in 0.2% serum; 100% = growth in 10% serum. proliferation, % at 10 µM. 330,000 tested, 0.29% active;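 active = compounds whose signal lies at least 3.5 SD above the mean of all wells on their plate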
HKDC1 inh: HKDC1 (human) hexokinase inhibition; Q2TB90; recombinant HKDC1, G6PDH/diaphorase resazurin coupled fluorescence; inhibition, % at 20 µM; 340,000 tested, 0.16% active; AID 493160;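 active = inhibition above about 35% when tested at 20 µM, limit read from the data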
Target sequence (Q2TB90 whole entry, looked up): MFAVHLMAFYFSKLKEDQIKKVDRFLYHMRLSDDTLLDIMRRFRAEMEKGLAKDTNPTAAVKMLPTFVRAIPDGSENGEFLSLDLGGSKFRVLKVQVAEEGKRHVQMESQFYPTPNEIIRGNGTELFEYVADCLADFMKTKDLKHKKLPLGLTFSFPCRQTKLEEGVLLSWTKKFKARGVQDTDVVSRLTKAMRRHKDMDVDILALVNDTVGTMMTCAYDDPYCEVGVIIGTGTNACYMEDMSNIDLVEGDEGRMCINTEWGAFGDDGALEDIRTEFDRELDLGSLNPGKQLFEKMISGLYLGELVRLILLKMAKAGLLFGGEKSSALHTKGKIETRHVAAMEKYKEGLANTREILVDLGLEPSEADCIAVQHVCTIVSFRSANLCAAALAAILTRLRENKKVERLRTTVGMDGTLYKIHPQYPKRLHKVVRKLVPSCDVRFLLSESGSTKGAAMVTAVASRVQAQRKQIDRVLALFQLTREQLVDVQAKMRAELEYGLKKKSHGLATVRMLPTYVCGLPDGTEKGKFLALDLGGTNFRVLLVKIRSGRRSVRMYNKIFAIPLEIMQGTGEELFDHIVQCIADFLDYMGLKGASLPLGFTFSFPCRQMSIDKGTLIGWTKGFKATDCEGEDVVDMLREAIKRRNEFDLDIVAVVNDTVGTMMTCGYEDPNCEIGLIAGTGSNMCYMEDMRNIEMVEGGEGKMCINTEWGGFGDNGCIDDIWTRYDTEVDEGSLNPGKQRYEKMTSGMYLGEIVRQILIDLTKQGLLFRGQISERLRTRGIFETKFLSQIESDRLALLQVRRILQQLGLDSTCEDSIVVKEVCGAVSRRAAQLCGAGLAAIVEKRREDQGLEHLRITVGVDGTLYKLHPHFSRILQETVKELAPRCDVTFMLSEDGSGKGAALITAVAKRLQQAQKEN
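System: Recombinant HKDC1 hexokinase | Amount: HKDC1 at 5 µg/mL | Reagent: Glucose with 1 mM ATP | Doses: Single 20 µM dose | Incubation: Reaction time 90 min, room temperature, protected from light | Signal: Coupled resazurin fluorescence, excitation 525 nm, emission 613 nm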
HKDC1 act conf: confirmation of human HKDC1 activators; recombinant HKDC1, G6PDH/diaphorase resazurin fluorescence; hits give low values; 740 tested, 14% active; inhibition, % at 20 µM; AID 504708; shares compounds with HKDC1 inh;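 active = inhibition at or below a set negative limit, negative inhibition meaning the enzyme was activated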
Hits are given with their value; 0 = inactive; - = no result given.

SMILES | ATG4B inh | IMP-1 inh | VIM-2 inhibitor | PvdQ inh | MIN6 prolif | HKDC1 inh | HKDC1 act conf
COc1ccc2c(c1)c(=O)oc1c(C)c(OCc3cc(C(=O)O)oc3C)ccc12 | 0 | 0 | 0 | 0 | 0 | 79 | 0
O=c1[nH][nH]c2c(N=Cc3ccccc3O)ccc(F)c12 | 0 | 0 | 0 | 0 | - | 37.7 | 0
O=C(C[n+]1ccccc1)Nc1ccc(Cl)c([N+](=O)[O-])c1 | 0 | 0 | 0 | 0 | 0 | 0 | -
O=S(=O)(c1ccc(SCc2ccc(Cl)cc2)nc1)N1CCCC1 | 0 | - | - | 0 | 0 | 0 | -
O=c1nc2ccc(Cl)cn2c2ccc(S(=O)(=O)N3CCCCC3)cc12 | 0 | 0 | 0 | 0 | 0 | 0 | -
O=C1CSC(=S)N1Nc1ccccc1 | 0 | - | - | 0 | - | 0 | 0
COc1cc(/C=C2\SC(=O)N(c3cccc(Cl)c3)C2=O)cc([N+](=O)[O-])c1O | 0 | 0 | 0 | 0 | 0 | 51 | 0
O=C(O)C1Nc2c(O)cc(Cl)c([N+](=O)[O-])c2C2C=CCC12 (stereo not drawn) | 0 | 0 | 0 | 0 | 0 | 0 | 0
O=C(NCC(c1ccco1)N1CCc2ccccc2C1)c1cccc(Br)c1 (stereo not drawn) | 0 | - | - | 0 | 0 | 0 | -
COc1ccc(-c2cc(C(=O)O)c3c(C)nn(-c4ccccn4)c3n2)cc1 | 0 | 0 | 0 | - | 0 | 0 | -
COc1ccc(N=C2NN=C(c3ccc4c(c3)OCCO4)CS2)cc1 | 0 | 0 | 0 | 0 | 0 | 0 | -33.1
O=C1C(O)=CC(=C(c2ccccc2)c2ccccc2)c2ccccc21 | 0 | - | - | 0 | - | 78 | 0
O=C(/C=C/Sc1ccccc1)c1ccccc1 | 0 | 0 | 0 | 0 | 0 | 35.7 | 0
O=C(O)c1c[nH]c(=O)c2ccccc12 | 0 | 0 | 0 | 0 | 0 | 0 | -
CC(C)CNC(=O)c1ccccc1NC(=O)CN(c1ccccc1)S(=O)(=O)N(C)C | 0 | 0 | 0 | 0 | 0 | 0 | -
CCOc1ccc(NC(=O)CN(C)C(=O)c2ccc(N3CCCC3)c([N+](=O)[O-])c2)cc1OCC | 0 | - | - | 0 | 0 | 0 | -
COc1ccc(-n2c(C)cc(C(=O)CN3C(=O)c4ccccc4C3=O)c2C)cc1 | 0 | 0 | 0 | 0 | 0 | 0 | -
NC(=O)Cn1nnc(-c2ccc(NC(=O)c3ccc(F)cc3)cc2)n1 | 0 | 0 | 0 | 0 | 0 | 0 | -
COc1ccc(N2C3=C(CC4=C2CCCC4=O)C(=O)CCC3)cc1 | 0 | 0 | 0 | 0 | 0 | 0 | 0
CS(=O)(=O)c1ccc(C(=O)OCC(=O)NC(=O)Cc2ccccc2)cc1 | 0 | - | - | 0 | 0 | 0 | 0
N=C1N(/N=C/c2ccccc2)C(=Nc2ccccc2)C(=S)N1c1ccccc1 | 0 | 0 | 0 | 0 | 0 | 0 | 0
O=C1c2ccccc2C(=O)N1c1ccc(Cl)cc1 | - | 0 | 0 | - | 0 | - | -
Cc1ccc2cc(CCNC(=O)c3ccc(S(=O)(=O)N4CCCCC4)cc3)c(=O)[nH]c2c1 | 0 | 0 | 0 | 0 | 0 | 40.0 | 0
CCOC(=O)c1c(C)oc2c1cc(O)c1ccccc12 | 0 | 0 | 0 | 0 | 0 | 0 | -
Cc1cc(C(=O)CCl)c(C)n1CCc1ccc(F)cc1 | 0 | 0 | 0 | 0 | 0 | 0 | -
SMILES | ATG4B inh | IMP-1 inh | VIM-2 inhibitor | PvdQ inh | MIN6 prolif | HKDC1 inh | HKDC1 act conf
NC(=S)N=Nc1c(O)cc(O)c2[nH]c(=O)ccc12 | 0 | - | - | 0 | - | 35 | 0
Cc1ccccc1NC(=S)N/N=C/c1ccc(O)cc1O | 0 | 0 | 0 | 0 | 0 | 0 | 0
O=C(N/N=C/c1ccc(O)cc1O)c1ccc(CN2C(=O)c3cccc4cccc2c34)cc1 | 0 | 0 | 0 | 0 | 0 | 0 | 0
Cc1onc(-c2ccccc2)c1C(=O)NNC(=O)c1ccccc1 | 0 | - | - | 0 | 0 | 0 | -
CN(C)S(=O)(=O)c1ccc(/C(O)=C2/C(=O)C(=O)N(CCCN3CCOCC3)C2c2ccncc2)cc1 (stereo not drawn) | 0 | - | - | 0 | 0 | 0 | -
Cc1cc(C(=O)CCl)c(C)n1CCc1ccc(Cl)cc1 | 0 | 0 | 0 | 0 | 0 | 39 | 0
COc1cc2[nH]c3c(Cl)ncnc3c2cc1OC | 0 | 0 | 0 | 0 | 0 | 0 | -
C/C(=N\NC(=O)c1c(C)nc2ccccn12)c1ccccc1F | 0 | 0 | 0 | 0 | 0 | 0 | -
C/C(=N/NC(N)=S)c1cc2ccc(O)cc2oc1=O | 0 | 0 | 0 | 0 | 0 | 0 | -
Nc1nc(N2CCN(c3ccccn3)CC2)nc2ccccc12 | 0 | 0 | 0 | 0 | 0 | 0 | -44
CSCCC(NC(=O)c1ccc(Cl)cc1)C(=O)NC(C)(C)C (stereo not drawn) | 0 | 0 | 0 | 0 | 0 | 0 | -
Cc1onc(-c2ccccc2)c1C(=O)NNC(=S)NC(=O)c1ccc(Br)cc1 | 0 | 0 | 0 | 0 | - | 0 | -57
NC(=S)N=Nc1c(O)[nH]c2ccc(F)cc12 | 0 | 0 | 0 | 0 | 0 | 0 | -
COc1ccc(S(=O)(=O)Nc2ccc(O)c3ccccc23)cc1 | 0 | 0 | 0 | 0 | 0 | 45.7 | 0
CCn1c(SC)nnc1-c1nn(-c2ccccc2)ccc1=O | 0 | 0 | 0 | 0 | 0 | 0 | -
Cc1nc2c(c(=O)c3ccccc3n2C)c(=O)n1-c1ccc(F)cc1 | 0 | 0 | 8.0 | 0 | 0 | 51 | 0
Cc1cc(OCC(=O)NC2CC(C)(C)NC(C)(C)C2)c2c(C)cc(=O)oc2c1 | 0 | 0 | 0 | 0 | 0 | 0 | -
Cc1[nH]n(-c2ccccc2)c(=O)c1/C=N/Nc1nncc(-c2ccccc2)n1 | 0 | 0 | 0 | 0 | 0 | 0 | -61
COCC(=O)OC1CCn2c1nc1c2C(=O)C(C)=C(NC(C)=O)C1=O (stereo not drawn) | 0 | - | - | 0 | - | 68 | 0
CC(=O)c1ccc2c(c1)C1C=CCC1C(C(=O)O)N2 (stereo not drawn) | 0 | 0 | 0 | 0 | 0 | 0 | 0
O=C(NC(=S)NNC(=O)c1ccccc1O)c1ccco1 | 0 | 0 | 0 | 0 | - | 0 | 0
Cc1cc2cc(CCNC(=O)c3cccc([N+](=O)[O-])c3)c(=O)[nH]c2cc1C | 0 | 0 | 0 | 0 | 0 | 40.1 | 0
Cc1cc(C)cc(NC2=NCC(=O)N2Cc2ccccc2)c1 | 0 | 0 | 0 | 0 | 0 | 0 | -
N#Cc1ccccc1CSCCNC(=O)Cc1c(F)cccc1Cl | 0 | 0 | 0 | 0 | 0 | 0 | -
COC1=CC(=O)C(OC)=C(OC)C1=O | 0 | - | - | 0 | - | 76 | 0
CC1C/C(=C/c2ccncc2)C(=O)/C(=C/c2ccncc2)C1 (stereo not drawn) | 0 | 0 | 0 | 0 | 0 | 43.5 | 0
COc1cc([N+](=O)[O-])ccc1-c1ccc(/C=C2\C(=O)ON=C2c2ccccc2)o1 | 0 | - | - | 0 | - | 43.8 | 0
CCOc1ccc(N)c(SSc2cc(OCC)ccc2N)c1 | 0 | 0 | 0 | 0 | 0 | 0 | 0
Cc1ccccc1N=C1NN=C(c2ccccc2F)CS1 | 0 | 0 | 0 | 0 | 0 | 0 | -40
O=C(CSc1nc(-c2ccccc2)nc2c1Cc1ccccc1O2)Nc1ccccc1 | - | 0 | 0 | - | 0 | - | -

Screens as filed in PubChem BioAssay.
